CSC inhib: blocks cancer stem cells; cancer stem cell-like cells viability, luminescence; inhibition, % at 7.5 µM; 300,000 compounds, 1.1% hits; AID 2717; in the data active = inhibition above about 75%; tested in HMLE shEcad cells
T cruzi repl: T. cruzi replication inhibition | T. cruzi beta-gal in NIH3T3, luminescence, 90 h | inhibition, % (no concentration beside the values) | 300,000 compounds, 1.4% hits | AID 1885;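 active = mean inhibition across valid replicates above about 55%, limit read from the data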;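 note: signal also drops with host cell toxicity which is not excluded here; 0% = plate median of DMSO wells and 100% = zero luminescence signal; higher percent means less beta-gal luminescence so fewer parasites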
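System: mouse NIH/3T3 fibroblasts infected with β-gal-expressing T. cruzi Tulahuen C4 / Input: NIH/3T3 cells, 5,000 per well / Buffer or medium: Low-serum DMEM with 2% FBS / Probe or stimulus: 5000 reporter trypomastigotes per well / Schedule: ≥90 h infection period, 3 h prior cell attachment / Measured by: GalScreen luminescence, 60 min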
SKKanGAS inh: blocks kanamycin growth of S. pyogenes SKKanGAS strain; BacTiter-Glo, 6 h; inhibition, % at 7.5 µM; 300,000 compounds, 1.3% hits;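 active = mean replicate score, as percent of positive control median, at least 50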;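 note: strain carries kanamycin resistance gene driven by streptokinase promoter and grows in 40 µg/ml kanamycin; loss of luminescence reflects streptokinase promoter inhibition or plain growth inhibition; 0% = median of DMSO wells and 100% = positive control at its reference dose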
Calb FLC: affects C. albicans growth with fluconazole; AID 1979; C. albicans CaCi-2 (fluconazole-resistant clinical isolate) + fluconazole, Alamar Blue growth, 48 h; growth inhibition, % (test concentration not listed); 300,000 compounds, 0.57% hits;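 active = growth inhibition above about 58% in most replicates, limit read from the data, passing the limit was not always enough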;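 note: all wells also contain fluconazole at 8 µg/ml as a sub-toxic cotreatment; 0% = median of DMSO wells and 100% = median of geldanamycin control wells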
Mdm2 MdmX PPI: human Mdm2/MdmX binding inhibition; O15151+Q00987; SaOS-2 split-luciferase Mdm2/MdmX complementation, luminescence; inhibition, % at 8 µM; 330,000 compounds, 3% hits; AID 485346;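 active = inhibition of at least 50% at 8 µM in the primary screen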
Target sequence (O15151 whole entry, looked up): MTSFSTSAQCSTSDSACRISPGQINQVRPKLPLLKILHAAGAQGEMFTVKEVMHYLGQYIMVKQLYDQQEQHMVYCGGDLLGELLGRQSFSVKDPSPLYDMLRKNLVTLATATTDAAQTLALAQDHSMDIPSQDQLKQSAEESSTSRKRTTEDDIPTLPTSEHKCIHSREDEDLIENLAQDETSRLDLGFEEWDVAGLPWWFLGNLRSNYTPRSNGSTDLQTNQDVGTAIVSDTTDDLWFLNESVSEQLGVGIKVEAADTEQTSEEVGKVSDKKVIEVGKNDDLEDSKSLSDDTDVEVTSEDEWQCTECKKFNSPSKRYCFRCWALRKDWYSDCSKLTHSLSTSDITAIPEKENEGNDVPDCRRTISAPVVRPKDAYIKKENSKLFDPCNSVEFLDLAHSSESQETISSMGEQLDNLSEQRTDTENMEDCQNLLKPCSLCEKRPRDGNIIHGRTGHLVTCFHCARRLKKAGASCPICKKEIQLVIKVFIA
Target sequence (Q00987 whole entry, looked up): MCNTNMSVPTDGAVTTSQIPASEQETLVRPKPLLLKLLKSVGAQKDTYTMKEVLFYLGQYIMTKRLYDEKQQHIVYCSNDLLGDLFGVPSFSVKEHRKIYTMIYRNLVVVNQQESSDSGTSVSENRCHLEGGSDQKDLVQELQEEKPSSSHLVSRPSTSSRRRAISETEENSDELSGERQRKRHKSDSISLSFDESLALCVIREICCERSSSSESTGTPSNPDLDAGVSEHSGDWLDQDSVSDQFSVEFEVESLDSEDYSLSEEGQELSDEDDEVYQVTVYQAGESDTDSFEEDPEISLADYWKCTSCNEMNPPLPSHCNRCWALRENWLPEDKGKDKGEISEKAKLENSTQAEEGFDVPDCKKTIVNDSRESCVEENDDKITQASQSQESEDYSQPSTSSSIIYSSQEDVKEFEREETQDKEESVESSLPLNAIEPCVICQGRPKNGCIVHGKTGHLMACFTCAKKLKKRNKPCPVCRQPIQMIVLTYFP
Beta cell apopt: blocks beta cell apoptosis; protection from apoptosis, % (no concentration beside the values); INS-1E cytokine-induced death, ATP luminescence, 48 h; percent of positive-control rescue, neutral wells zero; 300,000 compounds, 0.8% hits;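 active = Every replicate reaches about 75%, or at least half do and their mean reaches it too, limit read from the data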;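 note: 0% = cytokine-treated negative control wells and 100% = positive control rescue; higher means more ATP so stronger rescue from cytokine killing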
Mdm2 MdmX conf: confirmation of human Mdm2/MdmX interaction inhibitors | shares compounds with Mdm2 MdmX PPI | Mdm2-MdmX binding, luminescent assay | inhibition, % at 8 µM | 10,000 compounds, 55% hits; in the data active = inhibition above about 40%
Full FLuc ctr: counter-screen for Mdm2/MdmX inhibitors: full-length luciferase; shares compounds with Mdm2 MdmX PPI; SaOS-2 full-length luciferase counterscreen, luminescence; inhibition, % at 8 µM; 6,200 compounds, 77% hits;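 active = mean inhibition at 8 µM reaching about 37%, which flags the compound as non-specific, limit read from the data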;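 note: p53-null SaOS-2 cells with luciferase driven by a doxycycline-inducible promoter; compound on cells about two nights before reading with doxycycline added after day one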
An asterisk follows results filed as active; ? = inconclusive; nt = no result given. The list is not random: actives were taken first. Their share in the collection is about 5.7%.

SMILES	CSC inhib	T cruzi repl	SKKanGAS inh	Calb FLC	Mdm2 MdmX PPI	Beta cell apopt	Mdm2 MdmX conf	others
C[C@@]1(CO)[C@H](O)CC[C@@]2(C)[C@H]1CC[C@H]1C[C@@H]3C[C@@]12CC[C@]3(O)CO	?	36	6	nt	nt	5	nt
CCOC(=O)c1ccccc1C(=O)OCC	-8	2	17	15	-9	-11	nt
C[C@]12CCC3C(CC[C@H]4C[C@@H](O)CC[C@]34C)C1C[C@H](Br)[C@@H]2O (some centres not stated)	19	nt	nt	nt	10	6	nt
C=C1C(O)[C@@H]2O[C@]3(CC[C@H](/C=C/C(C)[C@@H]4CC(C)=CC5(O[C@H](C[C@@](C)(O)C(=O)O)CCC5O)O4)O3)CC[C@H]2O[C@@H]1C(O)CC(C)[C@H]1OC2(CCCCO2)CCC1C (some centres not stated)	nt	nt	nt	nt	98*	85*	100*	Full FLuc ctr=0
Cc1ncc2n1-c1ccc(Cl)cc1C(c1ccccc1F)=NC2	nt	nt	nt	nt	51*	nt	14
C/C(=N\NC(=O)c1ccncc1)c1c(O)[nH]c(=O)[nH]c1=O	3	-2	0	0	6	-3	nt
CC[C@]12CC[C@H](O)CC1=CCC1C2CC[C@]2(C)C(=O)CCC12 (some centres not stated)	-17	nt	nt	nt	16	0	nt
CCCCCn1c(=O)c(C(=O)Nc2ccccn2)c(O)c2ccccc21	20	-7	1	-1	54*	nt	19
O=C(Cc1ccccc1)OCCNC(=O)c1cccnc1	nt	2	-5	-11	18	nt	nt
N[C@@H](Cc1ccccc1)C(=O)N1C[C@H]2C[C@@H](C1)c1cccc(=O)n1C2	-3	-9	-1	3	5	1	nt
CCCCCn1c(=O)c(C(=O)NCc2ccncc2)c(O)c2ccccc21	23	44	78*	84*	51*	16	13
CCOc1cc2c(cc1OCC)-n1cccc1C(c1cccc([N+](=O)[O-])c1)NC2 (configuration not stated)	13	15	-3	-9	7	-6	nt
Fc1ccc(C(OCCN2CCCC2)c2ccc(F)cc2)cc1	nt	22	1	26	-7	nt	nt
COC(=O)C1=C(c2cccc(OCc3ccccc3)c2)C[C@@H]2CC[C@H]1N2C(=O)NC1CCN(Cc2ccccc2)CC1	22	nt	nt	nt	61*	8	40*	Full FLuc ctr=71*
O=C(CSC1c2ccccc2-c2ccccc21)N/N=C/c1ccccc1O	83*	60*	5	19	82*	87*	76*	Full FLuc ctr=28
N=C1c2ccccc2CN1c1ccc(F)c([N+](=O)[O-])c1	-8	-6	-4	0	53*	3	30
Cn1ncnc2c(=O)n(C)c(=O)nc1-2	176*	63*	25	17	92*	125*	84*	Full FLuc ctr=21
COC1=C(C)C(=O)O[C@]12C(=O)C(C)=C1CCCCN3[C@H]([C@@H]4C[C@H](C)C(=O)O4)CC[C@]132	-11	nt	nt	nt	-11	0	nt
CC1CCN(C(=O)c2ccc(N3CC4CC(C3)c3cccc(=O)n3C4)c([N+](=O)[O-])c2)CC1 (configuration not stated)	-5	3	-4	21	4	2	nt
COc1cc2c(cc1OC)-c1c(OC)c(OC)c(OC)c3ccnc(c13)C2=O	37	20	13	29	72*	89*	44*	Full FLuc ctr=24
O=C(c1ccccc1)N1CCC2(CC1)OCCO2	-6	-11	-2	0	21	-2	nt
O=C(c1cc(C(=O)NCc2ccccc2)c(=O)n(Cc2ccccc2)c1)c1cc(Cl)ccc1O	49	12	26	-16	56*	9	29
CC1(C)CC[C@]2(C)CC[C@]3(C)C4C[C@@H]5OO[C@@]6(O5)C(CCCC6(C)C)[C@]4(C)CC[C@@]3(C)C2C1 (some centres not stated)	-17	nt	nt	nt	18	nt	nt
COc1ccc(/C=C2\C(=N\O)C3CCN2CC3)cc1	-10	-1	-11	3	6	nt	nt
CCCCn1c(=O)c(C(=O)Nc2ccccc2N)c(O)c2ccccc21	-5	-17	43	?	29	-1	nt
SMILES	CSC inhib	T cruzi repl	SKKanGAS inh	Calb FLC	Mdm2 MdmX PPI	Beta cell apopt	Mdm2 MdmX conf	others
CC(=O)O[C@@]12CO[C@@H]1C[C@H](OC1OCC(O)C(O)C1O)[C@@]1(C)C(=O)[C@H](O)C3=C(C)[C@@H](OC(=O)[C@H](O)[C@@H](NC(=O)c4ccccc4)c4ccccc4)C[C@@](O)([C@@H](OC(=O)c4ccccc4)C12)C3(C)C (some centres not stated)	42	6	2	-1	53*	11	39	Full FLuc ctr=59*
Cc1ccc(C(O)(c2ccc(C)c(C)c2)C2CN3CCC2CC3)cc1C (configuration not stated)	2	13	9	-5	61*	16	44*	Full FLuc ctr=74*
COc1cc2c3c(c1OC)Oc1ccc(cc1)C[C@H]1c4c(cc(OC)c(OC)c4Oc4ccc(cc4)C[C@@H]3N(C)CC2)CCN1C	nt	nt	nt	nt	100*	nt	74*	Full FLuc ctr=35
CCCCn1c(=O)c(C(=O)NCc2ccc(Cl)cc2)c(O)c2ccccc21	76*	22	25	11	52*	nt	14
CC(=O)OC1C=CC2[C@H]3Cc4ccc(O)c5c4[C@@]2(CCN3C)C1O5 (some centres not stated)	nt	nt	nt	nt	4	nt	nt
CC(=O)O[C@@]12CO[C@@H]1C[C@@H](O)[C@@]1(C)C(=O)[C@H](O)C3=C(C)[C@@H](OC(=O)[C@H](O)[C@@H](NC(=O)c4ccccc4)c4ccccc4)C[C@@](O)([C@@H](OC(=O)c4ccccc4)C12)C3(C)C (some centres not stated)	-2	71*	12	-3	51*	3	61*	Full FLuc ctr=48*
COc1ccc(CCNC(=O)c2c(N)n(CCN3CCOCC3)c3nc4ccccc4nc23)cc1	42	35	50*	-6	76*	1	8
Cc1ccccc1-n1c(O)c(/C=C2/C(c3ccccc3)=Nc3ccccc32)c(=O)[nH]c1=O	67	-6	0	-3	57*	15	63*	Full FLuc ctr=66*
C[N+]12CCC(CC1)C(C(O)(c1cccc(Cl)c1)c1cccc(Cl)c1)C2 (configuration not stated)	-5	2	-3	19	3	-2	nt
COc1ccc2oc3c(c2c1)NC(=O)CN=C3c1ccccc1	-12	3	-5	8	-5	-5	nt
COC(=O)C1=C(c2ccc(OC(F)(F)F)cc2)C[C@@H]2CC[C@H]1N2C(=O)N1CCOCC1	-17	nt	nt	nt	9	-6	nt
CCc1cc2c(N3CCN(C)CC3)ncnc2s1	3	40	-2	-2	-1	-4	nt
C/C(=N\N1CCCCC1)c1c(O)[nH]c(=O)[nH]c1=O	-16	-11	1	2	21	1	nt
O=C1Nc2cc(C(=O)N3CCC4(CC3)OCCO4)ccc2S/C1=C\c1ccccc1	52	-3	-2	-14	61*	17	50*	Full FLuc ctr=66*

Source: PubChem (several laboratories)
